Tm and folding enthalpy data for 37 sequences are collected here from the array DNA melting data of Ke et al. (doi:10.1101/2024.01.08.574731).

Series [1] is described as follows: melting temperature; fluorescence melt of hairpins on a sequencing array, two-state fit, raised by 9.35 °C to match UV melts. The note with it: sodium 0.088 M. The procedure, abridged: (§1)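 Folding enthalpy and melting temperature come from bootstrapped two-state fits to Cy3 fluorescence of library hairpins carrying annealed Cy3 and quencher oligos on a sequenced MiSeq flow cell. Imaging was done in 50 mM Na-HEPES pH 8.0, 25 mM NaCl, stepping by 2.5 °C up to 60 °C, and signals were normalised to pre-quench Cy3 and to control constructs. Results of four replicates were combined by inverse variance, and fitted temperatures were raised by 9.35 °C to match UV melts.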

A short description of series [2]: folding enthalpy; higher = less favourable; fluorescence melt of hairpins on a sequencing array, two-state fit. Particulars: sodium 0.088 M. The procedure, abridged:
as §1

Consider CGCTCGCGGAAACGCGCG (((..(((....)))))), for which, in series [1], the Tm came out at 61.2 °C. Moreover, in series [2], the folding enthalpy is -7.4 kcal/mol.
With CGCTCGGAAACGAATGCG ((((((....)))..))), the Tm in series [1] is 45 °C. The folding enthalpy in series [2] is -23.3 kcal/mol.
Turning to CGCTCGGAAACGACGCG ((((((....))).))), in series [1], the Tm stood at 51.1 °C. Besides, the folding enthalpy in series [2] was -34.6 kcal/mol.
In the same order, the values of CGCTCGGAAACGAGAGCG ((((((....)))..))) are 52.2 °C and -25.7 kcal/mol.
In the same order, the values of CGCTTCCGGAAACGGGCG (((..(((....)))))) are 40 °C and -23.4 kcal/mol.
For CGCTTCGGAAACGAGCG (((.(((....)))))), the Tm in series [1] is 49.3 °C. Besides, in series [2], the folding enthalpy is -27.1 kcal/mol.
In the same order, the values of CGGACACGGAAACGTCCG (((..(((....)))))) are 47.6 °C and -26 kcal/mol.
On the same counts, the results for CGGACGGAAACGTACCCG ((((((....)))..))) are 34.5 °C and -14.4 kcal/mol.
On the same counts, the results for CGGACGGAAACGTATCCG ((((((....)))..))) are 36.7 °C and -17.5 kcal/mol.
As for CGGACGGAAACGTCGCCG ((((((....)))..))), the Tm in series [1] stood at 34.5 °C. In series [2], the folding enthalpy is -12.1 kcal/mol.
On the same counts, the results for CGGACGGAAACGTGACCG ((((((....)))..))) are 38.3 °C and -25 kcal/mol.
In the same order, the values of CGGACGGAAACGTTCCCG ((((((....)))..))) are 37.2 °C and -15.8 kcal/mol.
Regarding CGGACGGAAACGTTCCG ((((((....))).))), in series [1], the Tm is 51.2 °C. The folding enthalpy in series [2] is -27.5 kcal/mol.
As for CGGACTCGGAAACGACCG (((..(((....)))))), the Tm in series [1] worked out at 32.9 °C. Further, the folding enthalpy in series [2] is -17.5 kcal/mol.
In the same order, the values of CGGAGACGGAAACGTCCG (((..(((....)))))) are 47.1 °C and -17.6 kcal/mol.
On the same counts, the results for CGGAGCGGAAACGCCCG (((.(((....)))))) are 55.6 °C and -30.6 kcal/mol.
In the same order, the values of CGGAGGAAACTCCG (((((....))))) are 57.1 °C and -20.5 kcal/mol.
Turning to CGGATTCGGAAACGACCG (((..(((....)))))), the Tm in series [1] was 35.7 °C. The folding enthalpy in series [2] is -17.8 kcal/mol.
As to CGGCACGGAAACGTCCCG (((.(((....))).))), the Tm in series [1] stood at 42 °C. In addition, the folding enthalpy in series [2] is -26 kcal/mol.
Consider CGGCACGGAAACGTTCCG (((.(((....))).))), for which the Tm in series [1] amounted to 47.9 °C. In addition, the folding enthalpy in series [2] was -24.5 kcal/mol.
In the same order, the values of CGGCAGAAATGCCG (((((....))))) are 64.9 °C and -31.3 kcal/mol.
In the same order, the values of CGGCAGCGGAAACGCCCG (((..(((....)))))) are 47 °C and -21.7 kcal/mol.
In the same order, the values of CGGCCCGGAAACGGCCCG (((.(((....))).))) are 51.8 °C and -17.9 kcal/mol.
Turning to CGGCCGGAAACGGCTCCG ((((((....)))..))), in series [1], the Tm was found to be 33.7 °C. In addition, the folding enthalpy in series [2] is -8.35 kcal/mol.
On to CGGCCGGAAACGGGACCG ((((((....)))..))), for which the Tm in series [1] came out at 47.8 °C. Also, the folding enthalpy in series [2] was -25.5 kcal/mol.
In the same order, the values of CGGCCGGAAACGGGGCCG ((((((....)))..))) are 59.1 °C and -39.4 kcal/mol.
For the sequence CGGCTCCGGAAACGGCCG (((..(((....)))))), the Tm in series [1] was 50.3 °C. Also, in series [2], the folding enthalpy was -27.1 kcal/mol.
As for CGGCTCGGAAACGAACCG (((.(((....))).))), in series [1], the Tm is 51 °C. For the same sequence, the folding enthalpy in series [2] was -44.5 kcal/mol.
In the same order, the values of CGGGAGAAATCCCG (((((....))))) are 57.1 °C and -25.9 kcal/mol.
Consider CGGGCTCGGAAACGACCG (((..(((....)))))), for which, in series [1], the Tm amounted to 40.6 °C. The folding enthalpy in series [2] is -22.6 kcal/mol.
On the same counts, the results for CGGGGTCGGAAACGACCG (((..(((....)))))) are 51.9 °C and -7.49 kcal/mol.
On the same counts, the results for CGGGTGCGGAAACGCCCG (((..(((....)))))) are 55.7 °C and -23.4 kcal/mol.
On the same counts, the results for CGGTACCGGAAACGGCCG (((..(((....)))))) are 40.9 °C and -20.8 kcal/mol.
As to CGGTAGAAATACCG (((((....))))), the Tm in series [1] was 48.6 °C. The folding enthalpy in series [2] is -28.2 kcal/mol.
For CGGTCCGGAAACGGCCCG (((.(((....))).))), the Tm in series [1] came to 55.1 °C. In addition, the folding enthalpy in series [2] is -29.4 kcal/mol.
Consider CGGTCGGAAACGAACCCG ((((((....)))..))), for which the Tm in series [1] turned out to be 38.2 °C. Besides, the folding enthalpy in series [2] is -19.3 kcal/mol.
Take CGGTCGGAAACGACACCG ((((((....)))..))): in series [1], the Tm stood at 38 °C. The folding enthalpy in series [2] was -11 kcal/mol.
